RGS4 block: human RGS4 inhibition | B-score at 10 µM | hit rate 0.45% among 310,000 | HEK293 M3R/RGS4 inducible, Fluo-4 calcium flux; hits give high values; triggered by carbachol at its EC20;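 active means B-score, a plate-corrected calcium signal, over three deviations above library mean, with baseline fluorescence within five deviations of library mean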;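 further: RGS4 expression induced by doxycycline in cells with stable M3 receptor; B-score is computed from the integrated fluorescence ratio over baseline after carbachol; higher B-score means a larger calcium signal and so more RGS4 inhibition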
Target sequence (P49798 whole entry, looked up): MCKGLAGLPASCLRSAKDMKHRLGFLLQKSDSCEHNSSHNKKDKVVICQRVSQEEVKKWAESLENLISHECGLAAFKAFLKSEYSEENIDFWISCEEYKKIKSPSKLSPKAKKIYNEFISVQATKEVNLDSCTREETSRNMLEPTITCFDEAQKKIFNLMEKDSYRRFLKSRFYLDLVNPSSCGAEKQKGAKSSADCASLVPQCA
MrgX1 ag: agonists of human MrgX1 receptor | Q96LB2 | AID 588627 | MrgX1-HEK293 cells, Fluo-4 calcium fluorescence, agonist mode; hits give high values | hit rate 0.44% among 310,000 | B-score at 10 µM;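 active means calcium response B-score plate-corrected fluorescence ratio at least 3 library SD, with starting fluorescence B-score inside 5 SD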
Target sequence (Q96LB2 whole entry, looked up): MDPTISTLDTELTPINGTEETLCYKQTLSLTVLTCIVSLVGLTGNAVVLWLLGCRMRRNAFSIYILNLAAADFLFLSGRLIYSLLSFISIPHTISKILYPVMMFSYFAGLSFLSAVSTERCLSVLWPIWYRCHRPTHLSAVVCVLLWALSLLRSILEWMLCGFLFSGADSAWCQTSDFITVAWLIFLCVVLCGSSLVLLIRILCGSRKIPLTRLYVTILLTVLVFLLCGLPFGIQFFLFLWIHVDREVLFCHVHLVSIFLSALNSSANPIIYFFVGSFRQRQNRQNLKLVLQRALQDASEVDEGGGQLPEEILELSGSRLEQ
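System – MrgX1-expressing HEK293 cells · Incubation – cells plated overnight, dye loaded 0.5 h 37 °C, 0.5 h room temperature · Technique – kinetic Fluo-4 NW fluorescence of intracellular calcium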
RGS4 pot: RGS4 potentiation or activation | B-score at 10 µM | hit rate 0.92% among 310,000 | HEK293 M3R/inducible RGS4, carbachol calcium flux Fluo4; hits give low values;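 active means B-score of the integrated calcium signal more than 4 SD below the library mean, with starting fluorescence not abnormally high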;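 further: negative B-score means reduced calcium response which marks RGS4 activation or potentiation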
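System: HEK293 FlpIn-TREx cells, stable M3R, doxycycline-inducible RGS4. Timing: overnight RGS4 induction, 30 min dye load 37 °C, 20 min compound RT. Also added: carbachol, ECmax concentration. Measured by: Fluo4 fluorescence kinetic imaging of calcium. Evaluation: integrated calcium ratio converted to B score.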
MrgX1 allo act: allosterically activates human MrgX1 receptor signaling; Q96LB2; MrgX1-HEK293, Fluo-4 calcium flux, FDSS; hits give high values; B-score at 10 µM; hit rate 0.63% among 310,000; AID 588675;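 active means plate-corrected calcium response at least 3 library SD above typical, normal starting fluorescence, not activating the receptor alone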;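 further: compound read alongside a low EC10 to EC30 dose of BAM8-22 agonist; peak minus trough fluorescence over baseline measured at the second addition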
MrgX1 antagonist: blocks BAM8-22 activation of human MrgX1 receptor | B-score at 10 µM | AID 588676 | hit rate 1.3% among 310,000 | Q96LB2 | MRGX1-HEK293 calcium flux, Fluo-4, BAM8-22 antagonism; hits give low values;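 active means calcium-response B-score plate-corrected more than 3 library SD below zero, starting fluorescence within 5 deviations, no agonist response on first addition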;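 further: peak minus trough fluorescence over baseline after final BAM8-22 challenge near maximal dose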
RGS4 inh valid: RGS4 inhibitor validation; calcium response, % at 10 µM; AID 492999; HEK293 M3R/RGS4, carbachol calcium Fluo-4 fluorescence; carbachol added at its EC20; 0 = buffer wells, 100 = carbachol control; shares compounds with RGS4 block; hit rate 65% among 1,700;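 active means duplicate-averaged calcium response above the buffer-only control mean plus 5 SD of those controls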;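 further: integrated fluorescence ratio F max minus min over baseline F0; higher response in RGS4-induced cells means RGS4 inhibition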
RGS4 uninduced: counter-screen for RGS4 inhibitors: effect in non-induced cells. shares compounds with RGS4 block. HEK293 M3R non-induced, carbachol calcium Fluo-4; submaximal (EC20) carbachol stimulus; buffer wells 0%, carbachol control wells 100%. activity (percent), % at 10 µM. hit rate 20% among 1,900. AID 493000; call rule not given here;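 further: RGS4 induction absent so cells express M3R without RGS4; higher means more calcium signal and flags a non-specific hit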
M3R basal Ca ctr: signal in non-induced cells without carbachol, RGS4 inhibitor counter-screen. shares compounds with RGS4 block. HEK293 M3R/RGS4 non-induced, Fluo-4 calcium, no carbachol; normalised: buffer wells 0%, carbachol wells 100%. calcium response (agonist-mode artifact), % at 10 µM. hit rate 22% among 1,900;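 active means duplicate-averaged calcium rise in uninduced cells above buffer wells' mean plus 5 SD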
* marks the source's active call; other numbers are inactive results; i = inactive; · = no result given. The list is not random: actives were taken first. Their share in the collection is about 3.5%.

SMILES	RGS4 block	MrgX1 ag	RGS4 pot	MrgX1 allo act	MrgX1 antagonist	RGS4 inh valid	RGS4 uninduced	M3R basal Ca ctr
CCOC(=O)/C(C#N)=C/c1cn(CCC(=O)O)nc1-c1cccc(Cl)c1	4.74*	i	i	i	i	i	i	i
COCCNC(=S)NN=C1CCCCCC1	i	·	i	·	·	·	·	·
CCOC(=O)CCCNC(=O)CSc1nnc(-c2ccccc2)c(-c2ccccc2)n1	i	i	i	i	i	·	·	·
O=C(Cc1cccs1)N1CCC(c2nc3c(nnn3Cc3ccccc3)c(=O)[nH]2)CC1	i	i	i	i	i	i	i	i
CCN(CC)CCN(C(=O)c1ccc2c(c1)CCCC2)c1nc2cc(OC)c(OC)cc2s1	5.26*	i	i	i	i	i	i	i
COCCN(CCOC)C(=O)c1cc2sc3ccccc3c2s1	i	i	i	i	i	·	·	·
N#C/C(=C\c1cc(Br)ccc1F)C(=O)NC1CC1	i	i	i	i	i	·	·	·
COc1cc(/C=C/C(=O)c2ccc([N+](=O)[O-])o2)ccc1O	8.73*	i	i	i	i	39.0%*	i	i
CCc1ccccc1-n1ncc(C(=O)Nc2ccccc2OC)c1C	7.41*	i	i	i	i	i	i	31.5%*
CCOc1ccc2[nH]c(SCC(=O)OC)c([N+](=O)[O-])c2c1	7.64*	i	i	i	-4.77*	18.5%*	i	49.0%*
Cn1c(=O)[nH]c(=O)c2c1nc([N+](=O)[O-])n2Cc1ccccc1	11.6*	i	i	i	i	71.0%*	42.0%*	i
CCC1C(=O)C(CC)C(c2ccccc2)NC1c1ccccc1 (configuration not stated)	i	i	i	i	i	·	·	·
COC(=O)c1cc(=O)n(CCc2ccc(OC)c(OC)c2)c(=Nc2ccc(F)c(Cl)c2)s1	5.4*	i	i	i	i	13.0%*	i	10.5%*
CCOC(=O)c1ccc(NC(=O)CSc2nncn2-c2cccnc2)cc1	i	i	i	i	i	·	·	·
COC(=O)c1nn(C23CC4CC(CC(C4)C2)C3)c2c1C(=O)N(c1ccc(Br)cc1)C2=O	5.87*	i	i	i	i	7.5%*	i	i
Cc1noc(NS(=O)(=O)c2ccc(N/C=C\C(=O)c3ccc(F)cc3)cc2)c1C	i	i	i	i	i	·	36.5%*	i
C[C@]12C(=O)N(c3ccc(C(F)(F)F)cc3)C(=O)N1[C@@H]1c3ccccc3OC[C@@H]1[C@H]2c1ccccc1	i	i	i	i	i	·	·	·
O=C(NC(CO)(CO)CO)[C@@H]1CCCN1S(=O)(=O)c1cccc2cccnc12	·	i	·	i	i	·	·	·
COc1ccccc1NC(=O)c1[nH]c(C)c(C(C)=O)c1C	·	i	·	i	i	·	·	·
O=C(O)COc1ccccc1Cc1ccccc1	i	i	i	i	i	·	·	·
COc1ccccc1CNC(=O)C1CCC(CNS(=O)(=O)c2ccc(C)cc2)CC1 (configuration not stated)	i	i	i	i	i	·	·	·
COc1ccc(NC(=O)CC2SC(=NCc3ccccc3OC)NC2=O)cc1 (configuration not stated)	i	i	i	i	i	·	i	i
Cc1[nH]n(-c2ccccc2)c(=O)c1/C=N/c1nn[nH]n1	i	i	i	i	i	·	·	·
CN(NC(=O)/C=C/C(=O)O)c1ncc(C(F)(F)F)cc1Cl	i	i	i	i	i	·	·	·
COc1cc(OC)cc(C(=O)NCCc2ccc(OC)c(OC)c2)c1	i	i	i	i	i	·	·	·
SMILES	RGS4 block	MrgX1 ag	RGS4 pot	MrgX1 allo act	MrgX1 antagonist	RGS4 inh valid	RGS4 uninduced	M3R basal Ca ctr
Cc1noc(NS(=O)(=O)c2ccc(N/C=C\C(=O)c3cccc4ccccc34)cc2)c1C	5.92*	i	i	i	i	i	i	i
CC(=O)c1ccc(S(=O)(=O)N2CCC3(CC2)CC(=O)c2ccccc2O3)cc1	i	i	i	i	i	·	·	·
COc1ccc(S(=O)(=O)/N=C2/C=CC(=O)C(C)=C2C)cc1	i	i	i	i	i	·	·	·
COc1ccc(CCN2CCCn3c2nc2c3c(=O)n(Cc3ccccc3F)c(=O)n2C)cc1OC	i	i	i	i	i	·	·	·
O=c1[nH]c(NNC(=S)NCc2ccccc2)nc2c1C1(CCCCC1)Cc1ccccc1-2	12.6*	i	i	i	i	30.0%*	i	i
O=C(CN1CCCCCC1)NC(c1ccccc1)c1ccccc1	i	i	i	i	i	·	·	·
CCc1ccccc1NC(=O)CNC(=O)c1ccc(-n2cncn2)c([N+](=O)[O-])c1	i	i	i	i	i	·	·	·
CCc1cc(=O)oc2c(CNCc3ccc(OC)cc3OC)c(O)c(Cl)cc12	i	i	i	i	i	·	·	·
COc1ccc(-c2cc(C)no2)cc1S(=O)(=O)NCc1ccc(OC(C)C)cc1	i	i	i	i	i	·	·	·
CC(C)N(C(=O)CSc1nnc(Cc2csc(Nc3ccccc3)n2)o1)C(C)C	i	i	i	i	i	·	·	·
CCCn1c(NCc2ccccn2)nc2ccccc21	i	i	i	i	i	·	·	·
CCCn1c(C(CO)Nc2nc(-c3cccc(Br)c3)cs2)nc2ccccc21 (configuration not stated)	10.5*	i	i	i	i	32.5%*	i	i
